Activity calls are given as the source filed them. No rule for the calls is given here. Peptide text beside a SMILES is read from it. * marks the point of attachment. NH(4-amidinobenzyl) = N=C(N)c1ccc(CN*)cc1
Assays:
[1] = organism: Homo sapiens; assay: Selectivity index, ratio of Ki for recombinant human furin expressed in drosophila S2 cells to Ki for recombinant human PACE4 expressed in drosophila S2 cells; format: cell-based
Summary of the method: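 Ratio Ki(furin)/Ki(PACE4). […] PACE4 buffer was BisTris pH 6.5; furin buffer was HEPES pH 7.5, or BisTris pH 6.5 for His peptides. Ki fitted by Morrison equation from three independent experiments.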

[2] = biological target: Furin (Homo sapiens, UniProt P09958); assay: Inhibition of recombinant human furin expressed in drosophila S2 cells using pyrGlu-Arg-Thr-Lys-Arg-7-amido-4-methylcoumarin as substrate after 60 mins by spectrofluorometry method; format: cell-based
Sequence of Furin (P09958 whole entry): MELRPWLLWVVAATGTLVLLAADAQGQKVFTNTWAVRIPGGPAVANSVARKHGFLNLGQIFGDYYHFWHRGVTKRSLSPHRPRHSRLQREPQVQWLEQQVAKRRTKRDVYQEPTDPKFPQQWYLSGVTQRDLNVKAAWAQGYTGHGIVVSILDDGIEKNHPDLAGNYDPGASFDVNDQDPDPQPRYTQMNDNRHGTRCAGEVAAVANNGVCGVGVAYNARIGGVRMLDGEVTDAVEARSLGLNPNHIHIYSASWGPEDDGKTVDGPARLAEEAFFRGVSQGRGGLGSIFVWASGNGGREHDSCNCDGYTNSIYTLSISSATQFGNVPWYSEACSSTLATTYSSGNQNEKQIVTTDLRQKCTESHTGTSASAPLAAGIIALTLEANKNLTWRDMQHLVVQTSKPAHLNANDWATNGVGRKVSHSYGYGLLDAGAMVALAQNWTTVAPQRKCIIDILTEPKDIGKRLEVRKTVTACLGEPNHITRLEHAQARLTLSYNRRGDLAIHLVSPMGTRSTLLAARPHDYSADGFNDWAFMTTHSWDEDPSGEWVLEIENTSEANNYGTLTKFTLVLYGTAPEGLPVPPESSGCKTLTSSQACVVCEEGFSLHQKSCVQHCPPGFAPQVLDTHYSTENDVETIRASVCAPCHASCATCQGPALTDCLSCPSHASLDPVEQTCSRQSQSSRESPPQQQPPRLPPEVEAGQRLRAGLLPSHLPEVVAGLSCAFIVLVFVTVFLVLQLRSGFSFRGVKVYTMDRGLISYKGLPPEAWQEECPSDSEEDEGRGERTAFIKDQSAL
Summary of the method: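 Human recombinant purified furin at 2 units/100 µL (0.54 nM), in 100 mM HEPES pH 7.5, 1 mM CaCl2, 1 mM β-mercaptoethanol, 1.8 mg/mL BSA. His-containing peptides run instead in 20 mM BisTris pH 6.5 with the same additives. Substrate 100 µM, KM 5.04 µM. Inhibitor 1 nM to 10 µM; 60 min at 37°C. Fluorescence ex 370 / em 460 nm. Ki by Morrison equation; triplicate experiments, mean ± SD.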

[3] = tested on: DU-145; assay: Antiproliferative activity against human DU145 cells assessed as reduction in metabolic activity at 25 to 100 uM after 72 hrs by MTT assay; format: functional, cell-based
Summary of the method: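 First-pass MTT screen of each library peptide on DU145 cells (RPMI 1640, 5% FBS, 1500 cells/well, poly-L-lysine plates). Peptides added 24 h after seeding at 25, 50 and 100 µM in fresh serum medium for 72 h. MTT 1 mg/mL for 4 h; 2-propanol HCl solubilisation. Activity normalised to water vehicle. Mean ± SEM of at least two independent experiments.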

[4] = biological target: T1, Proprotein convertase subtilisin/kexin type 6 (Homo sapiens, UniProt P29122); assay: Inhibition of recombinant human PACE4 expressed in drosophila S2 cells using pyrGlu-Arg-Thr-Lys-Arg-7-amido-4-methylcoumarin as substrate after 60 mins by spectrofluorometry method; format: cell-based
T1 sequence (P29122 whole entry): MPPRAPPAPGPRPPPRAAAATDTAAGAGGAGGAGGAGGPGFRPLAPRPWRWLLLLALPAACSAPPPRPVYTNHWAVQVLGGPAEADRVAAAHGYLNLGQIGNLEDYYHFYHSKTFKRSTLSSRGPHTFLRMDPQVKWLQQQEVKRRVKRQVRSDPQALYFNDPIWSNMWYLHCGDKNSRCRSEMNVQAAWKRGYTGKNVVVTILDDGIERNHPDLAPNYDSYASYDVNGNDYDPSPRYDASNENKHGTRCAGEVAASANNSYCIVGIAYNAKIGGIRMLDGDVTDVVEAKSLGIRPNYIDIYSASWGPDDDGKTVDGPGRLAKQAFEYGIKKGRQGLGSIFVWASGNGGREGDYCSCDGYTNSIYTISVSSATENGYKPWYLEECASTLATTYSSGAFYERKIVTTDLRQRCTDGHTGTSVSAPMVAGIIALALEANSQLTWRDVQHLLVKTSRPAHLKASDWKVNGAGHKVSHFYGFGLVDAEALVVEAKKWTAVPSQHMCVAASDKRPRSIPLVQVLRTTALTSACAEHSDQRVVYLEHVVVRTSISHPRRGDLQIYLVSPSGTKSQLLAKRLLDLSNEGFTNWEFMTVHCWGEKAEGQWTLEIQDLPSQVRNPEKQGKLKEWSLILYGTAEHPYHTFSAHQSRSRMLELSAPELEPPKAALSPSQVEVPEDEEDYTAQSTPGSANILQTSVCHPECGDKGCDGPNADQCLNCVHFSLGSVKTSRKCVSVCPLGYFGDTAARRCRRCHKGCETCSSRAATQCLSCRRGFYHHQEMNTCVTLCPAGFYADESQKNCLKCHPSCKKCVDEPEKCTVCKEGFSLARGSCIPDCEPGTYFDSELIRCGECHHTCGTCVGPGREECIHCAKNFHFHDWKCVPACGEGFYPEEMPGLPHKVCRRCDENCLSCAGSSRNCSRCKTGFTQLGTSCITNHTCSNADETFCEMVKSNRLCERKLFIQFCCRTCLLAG
Summary of the method: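 Human recombinant purified PACE4 at 2 units/100 µL (20.18 nM), in 20 mM BisTris pH 6.5, 1 mM CaCl2, 1.8 mg/mL BSA. Substrate 100 µM, KM 4.035 µM. Inhibitor 1 nM to 10 µM; 60 min at 37°C. Fluorescence ex 370 / em 460 nm. Ki by Morrison tight-binding equation; three independent experiments, mean ± SD.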

Ki [2] [nM] | Ki [4] [nM] | Structure (SMILES) | Ratio Ki [1] | Activity [3]
1.4 | 4 | CC(=O)N[C@@H](CC(C)C)C(=O)N[C@@H](CC(C)C)C(=O)N1CCC[C@H]1C(=O)N[C@@H](CC(C)C)C(=O)N[C@@H](CCCNC(=N)N)C(=O)N[C@H](C(=O)N[C@@H](CCCCN)C(=O)NCc1ccc(C(=N)N)cc1)C(C)C (Ac-LLPLRVK-{NH(4-amidinobenzyl)}) | 0.4 | inactive
0.9 | 2 | CC(=O)N[C@@H](CC(C)C)C(=O)N[C@@H](CC(C)C)C(=O)N[C@@H](CC(C)C)C(=O)N[C@@H](CCCCN)C(=O)N[C@@H](CCCNC(=N)N)C(=O)N[C@H](C(=O)N[C@@H](CCCCN)C(=O)NCc1ccc(C(=N)N)cc1)C(C)C (Ac-LLLKRVK-{NH(4-amidinobenzyl)}) | 0.5 | inactive
4 | 6 | CC(=O)N[C@@H](CC(C)C)C(=O)N[C@@H](CC(C)C)C(=O)N[C@@H](CC(C)C)C(=O)N1CCC[C@H]1C(=O)N[C@@H](CCCNC(=N)N)C(=O)N[C@H](C(=O)N[C@@H](CCCCN)C(=O)NCc1ccc(C(=N)N)cc1)C(C)C (Ac-LLLPRVK-{NH(4-amidinobenzyl)}) | 0.7 | inactive
4.8 | 1.8 | CC(=O)N[C@@H](CC(C)C)C(=O)N[C@@H](CC(C)C)C(=O)N[C@@H](Cc1cnc[nH]1)C(=O)N[C@@H](CC(C)C)C(=O)N[C@@H](CCCNC(=N)N)C(=O)N[C@H](C(=O)N[C@@H](CCCCN)C(=O)NCc1ccc(C(=N)N)cc1)C(C)C (Ac-LLHLRVK-{NH(4-amidinobenzyl)}) | 2.7 | inactive
4 | 2.2 | CC(=O)N[C@@H](CC(C)C)C(=O)N[C@@H](CC(C)C)C(=O)N[C@@H](CCCCN)C(=O)N[C@@H](CC(C)C)C(=O)N[C@@H](CCCNC(=N)N)C(=O)N[C@H](C(=O)N[C@@H](CCCCN)C(=O)NCc1ccc(C(=N)N)cc1)C(C)C (Ac-LLKLRVK-{NH(4-amidinobenzyl)}) | 1.8 | inactive
38 | 46 | CC(=O)N[C@@H](CC(C)C)C(=O)N[C@@H](CC(C)C)C(=O)N[C@@H](CC(C)C)C(=O)N[C@@H](CCC(=O)O)C(=O)N[C@@H](CCCNC(=N)N)C(=O)N[C@H](C(=O)N[C@@H](CCCCN)C(=O)NCc1ccc(C(=N)N)cc1)C(C)C (Ac-LLLERVK-{NH(4-amidinobenzyl)}) | 0.8 | inactive
18 | 28 | CSCC[C@H](NC(=O)[C@H](CC(C)C)NC(=O)[C@H](CC(C)C)NC(C)=O)C(=O)N[C@@H](CC(C)C)C(=O)N[C@@H](CCCNC(=N)N)C(=O)N[C@H](C(=O)N[C@@H](CCCCN)C(=O)NCc1ccc(C(=N)N)cc1)C(C)C (Ac-LLMLRVK-{NH(4-amidinobenzyl)}) | 0.6 | inactive
6 | 6 | CSCC[C@H](NC(C)=O)C(=O)N[C@@H](CC(C)C)C(=O)N[C@@H](CC(C)C)C(=O)N[C@@H](CC(C)C)C(=O)N[C@@H](CCCNC(=N)N)C(=O)N[C@H](C(=O)N[C@@H](CCCCN)C(=O)NCc1ccc(C(=N)N)cc1)C(C)C (Ac-MLLLRVK-{NH(4-amidinobenzyl)}) | 1 | inactive
16.7 | 21 | CC(=O)N[C@@H](CC(C)C)C(=O)N[C@@H](CC(C)C)C(=O)NCC(=O)N[C@@H](CC(C)C)C(=O)N[C@@H](CCCNC(=N)N)C(=O)N[C@H](C(=O)N[C@@H](CCCCN)C(=O)NCc1ccc(C(=N)N)cc1)C(C)C (Ac-LLGLRVK-{NH(4-amidinobenzyl)}) | 0.8 | inactive
0.5 | 0.9 | CC(=O)N[C@@H](CC(C)C)C(=O)N[C@@H](CC(C)C)C(=O)N[C@@H](CCCNC(=N)N)C(=O)N[C@@H](CC(C)C)C(=O)N[C@@H](CCCNC(=N)N)C(=O)N[C@H](C(=O)N[C@@H](CCCCN)C(=O)NCc1ccc(C(=N)N)cc1)C(C)C (Ac-LLRLRVK-{NH(4-amidinobenzyl)}) | 0.6 | inactive
2 | 2 | CC(=O)N[C@@H](CC(C)C)C(=O)N[C@H](C(=O)N[C@@H](CC(C)C)C(=O)N[C@@H](CC(C)C)C(=O)N[C@@H](CCCNC(=N)N)C(=O)N[C@H](C(=O)N[C@@H](CCCCN)C(=O)NCc1ccc(C(=N)N)cc1)C(C)C)C(C)C (Ac-LVLLRVK-{NH(4-amidinobenzyl)}) | 1 | inactive
1.1 | 0.6 | CC(=O)N[C@@H](CCCNC(=N)N)C(=O)N[C@@H](CC(C)C)C(=O)N[C@@H](CC(C)C)C(=O)N[C@@H](CC(C)C)C(=O)N[C@@H](CCCNC(=N)N)C(=O)N[C@H](C(=O)N[C@@H](CCCCN)C(=O)NCc1ccc(C(=N)N)cc1)C(C)C (Ac-RLLLRVK-{NH(4-amidinobenzyl)}) | 1.8 | inactive
1.5 | 2 | CC(=O)N[C@@H](CC(C)C)C(=O)N[C@@H](C)C(=O)N[C@@H](CC(C)C)C(=O)N[C@@H](CC(C)C)C(=O)N[C@@H](CCCNC(=N)N)C(=O)N[C@H](C(=O)N[C@@H](CCCCN)C(=O)NCc1ccc(C(=N)N)cc1)C(C)C (Ac-LALLRVK-{NH(4-amidinobenzyl)}) | 0.8 | inactive
5 | 4.1 | CC(=O)N[C@@H](CC(C)C)C(=O)N[C@@H](CC(C)C)C(=O)N[C@@H](CCC(N)=O)C(=O)N[C@@H](CC(C)C)C(=O)N[C@@H](CCCNC(=N)N)C(=O)N[C@H](C(=O)N[C@@H](CCCCN)C(=O)NCc1ccc(C(=N)N)cc1)C(C)C (Ac-LLQLRVK-{NH(4-amidinobenzyl)}) | 1.2 | inactive
2.6 | 2 | CC(=O)N[C@@H](CC(C)C)C(=O)N[C@@H](CO)C(=O)N[C@@H](CC(C)C)C(=O)N[C@@H](CC(C)C)C(=O)N[C@@H](CCCNC(=N)N)C(=O)N[C@H](C(=O)N[C@@H](CCCCN)C(=O)NCc1ccc(C(=N)N)cc1)C(C)C (Ac-LSLLRVK-{NH(4-amidinobenzyl)}) | 1.3 | inactive
0.6 | 0.5 | CC(=O)N[C@@H](CC(C)C)C(=O)N[C@@H](CCCCN)C(=O)N[C@@H](CC(C)C)C(=O)N[C@@H](CC(C)C)C(=O)N[C@@H](CCCNC(=N)N)C(=O)N[C@H](C(=O)N[C@@H](CCCCN)C(=O)NCc1ccc(C(=N)N)cc1)C(C)C (Ac-LKLLRVK-{NH(4-amidinobenzyl)}) | 1.2 | inactive
2.3 | 3 | CC(=O)N[C@@H](CC(C)C)C(=O)N[C@@H](CCC(N)=O)C(=O)N[C@@H](CC(C)C)C(=O)N[C@@H](CC(C)C)C(=O)N[C@@H](CCCNC(=N)N)C(=O)N[C@H](C(=O)N[C@@H](CCCCN)C(=O)NCc1ccc(C(=N)N)cc1)C(C)C (Ac-LQLLRVK-{NH(4-amidinobenzyl)}) | 0.8 | inactive
1 | 4 | CC(=O)N[C@@H](CC(C)C)C(=O)N[C@@H](CC(N)=O)C(=O)N[C@@H](CC(C)C)C(=O)N[C@@H](CC(C)C)C(=O)N[C@@H](CCCNC(=N)N)C(=O)N[C@H](C(=O)N[C@@H](CCCCN)C(=O)NCc1ccc(C(=N)N)cc1)C(C)C (Ac-LNLLRVK-{NH(4-amidinobenzyl)}) | 0.3 | inactive

Source: ChEMBL document CHEMBL4049407, “Positional Scanning Identifies the Molecular Determinants of a High Affinity Multi-Leucine Inhibitor for Furin and PACE4” (J Med Chem, 2017)
